Experimental data published in ChEMBL document CHEMBL1131222, “Novel thieno[2,3-d][1,3]oxazin-4-ones as inhibitors of human leukocyte elastase” (J Med Chem, 1998).

Key:
[1] = Alkaline hydrolysis rate (logk-OH); format: ADME; conditions: 50 mM CAPS, pH 10.5 or 11.5, 25 °C
Summary of the method: (§1)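 Thienooxazinone loss followed spectrophotometrically at a fixed wavelength (330–355 nm) in 50 mM CAPS, pH 10.5 or 11.5, 25 °C. Final inhibitor concentration 10–25 μM, 5% final DMSO. Curves analysed as first-order reactions. For some compounds at pH 10.5, reverse-phase HPLC aliquots were taken every 3 h over 24 h, with peak areas at 240 nm fitted to a first-order equation.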

[2] = Alkaline hydrolysis rate (k-OH); format: ADME; summary of the method: as §1
Neutrophil elastase [3] = molecular target: T1, Neutrophil elastase (Homo sapiens, UniProt P08246); test: Steady state inhibition constant for Human Leukocyte Elastase inhibition
T1 sequence (P08246 whole entry): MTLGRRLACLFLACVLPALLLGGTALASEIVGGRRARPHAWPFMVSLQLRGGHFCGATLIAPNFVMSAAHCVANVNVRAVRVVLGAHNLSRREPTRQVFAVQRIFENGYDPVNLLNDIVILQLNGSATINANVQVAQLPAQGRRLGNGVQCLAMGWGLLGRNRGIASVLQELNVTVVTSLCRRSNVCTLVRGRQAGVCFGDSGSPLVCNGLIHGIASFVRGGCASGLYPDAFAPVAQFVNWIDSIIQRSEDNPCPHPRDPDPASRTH
Summary of the method: (§2)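 Progress-curve assay at 25 °C with HLE purified from human leukocytes, in 50 mM sodium phosphate, 500 mM NaCl, pH 7.8. Substrate was MeOSuc-Ala-Ala-Pro-Val-pNA (200 μM final, 405 nm, 30–75 min) or, for a few inhibitors, Suc-Ala-Ala-Pro-Val-AMC (125 μM final, ex 340/em 460 nm, 4–5 min). […] Curves were fitted by slow-binding kinetics (k_obs = k_on'[I] + k_off).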

Neutrophil elastase [4] = molecular target: T1, Neutrophil elastase; test: Negative logarithm of steady state constant Ki for enzyme-inhibitor complex Human Leukocyte Elastase inhibition; summary of the method: as §2
[5] = molecular target: T2, Neutrophil elastase (Homo sapiens) (UniProt P08246)
T2 sequence (whole entry): T1 sequence (P08246 whole entry)

[6] = molecular target: T2, Neutrophil elastase (Homo sapiens); test: Second order rate constant for enzyme-inhibitor complex Human Leukocyte Elastase inhibition was determined; summary of the method: as §2

Row | SMILES | Log kOH- [1] | kOH- [2] [M⁻¹ s⁻¹] | Ki (Neutrophil elastase [3]) [nM] | Ki (Neutrophil elastase [4]) [nM] | koff [5] | kon (10e3* M-1 s-1) [6] | Kon (10e3* M-1 s-1) [6]
1 | Cc1sc2nc(NC(C)C)oc(=O)c2c1C | -1.14 | 0.073 | 75.5 | 75.9 | 0.85 | 1.13 | –
2 | Cc1sc2nc(N3CCOCC3)oc(=O)c2c1C | -1.07 | 0.085 | – | – | – | < 0.6 | –
3 | COC(=O)CSc1nc2sc(C)c(C)c2c(=O)o1 | 0.01 | 1.03 | 238 | 240 | 1.63 | 0.685 | –
4 | CC(C)Nc1nc2sc3c(c2c(=O)o1)CCCC3 | -0.49 | 0.323 | 145 | 145 | – | – | –
5 | Cc1sc2nc(OCC(C)C)oc(=O)c2c1C | 0.41 | 2.55 | 133 | 135 | – | – | –
6 | CN(c1nc2sc3c(c2c(=O)o1)CCCC3)C1CCCCC1 | – | – | – | – | – | < 0.6 | –
7 | O=c1oc(SCc2ccccc2)nc2sc3c(c12)CCCC3 | -0.45 | 0.355 | 290 | 288 | – | – | –
8 | O=c1oc(N2CCOCC2)nc2sc3c(c12)CCCC3 | -1.08 | 0.083 | – | – | – | < 0.8 | –
9 | CCN(CC)c1nc2sc(C)c(C)c2c(=O)o1 | -1.63 | 0.023 | – | – | – | < 0.6 | –
10 | Cc1sc2nc(SCc3ccccc3)oc(=O)c2c1C | -0.16 | 0.69 | 101 | 100 | – | – | –
11 | Cc1sc2nc(N(C)C3CCCCC3)oc(=O)c2c1C | -1.11 | 0.077 | – | – | – | – | < 0.8

More lines, in order of falling Ki (Neutrophil elastase [3]), values ahead:

Row | Log kOH- [1] | kOH- [2] [M⁻¹ s⁻¹] | Ki (Neutrophil elastase [3]) [nM] | Ki (Neutrophil elastase [4]) [nM] | koff [5] | kon (10e3* M-1 s-1) [6] | Kon (10e3* M-1 s-1) [6] | SMILES
12 | 0.26 | 1.83 | 51 | 51.3 | – | – | – | CC(C)COc1nc2sc3c(c2c(=O)o1)CCCC3
13 | -0.48 | 0.332 | 41.8 | 41.7 | – | – | – | CC(C)Nc1nc2sccc2c(=O)o1
14 | 0.22 | 1.65 | 35 | 34.7 | – | – | – | CSc1nc2sc(C)c(C)c2c(=O)o1
15 | -0.04 | 0.92 | 17.9 | 17.8 | – | – | – | COC(=O)CSc1nc2sc3c(c2c(=O)o1)CCCC3
16 | -1.59 | 0.025 | 16.3 | 16.2 | – | – | – | CCN(CC)c1nc2sc3c(c2c(=O)o1)CCCC3
17 | 0.45 | 2.82 | 10.7 | 10.7 | – | – | – | CCOc1nc2sc(C)c(C)c2c(=O)o1
18 | 0.21 | 1.63 | 5.74 | 5.75 | 15.6 | 272 | – | CSc1nc2sc3c(c2c(=O)o1)CCCC3
19 | -0.22 | 0.59 | 5.7 | 5.75 | – | – | – | CCSc1nc2sc3c(c2c(=O)o1)CCCC3
20 | 0.47 | 2.98 | 5.61 | 5.62 | – | – | – | CCOc1nc2scc(C(C)C)c2c(=O)o1
21 | 0.39 | 2.48 | 4.02 | 3.98 | – | – | – | CCCOc1nc2sc(C)c(C)c2c(=O)o1
22 | 0.1 | 1.27 | 2.73 | 2.75 | – | – | – | CCSc1nc2sc(C)c(C)c2c(=O)o1
23 | 0.44 | 2.75 | 1.43 | 1.45 | – | – | – | CCCOc1nc2sc3c(c2c(=O)o1)CCCC3
24 | 0.44 | 2.77 | 1.36 | 1.35 | – | – | – | CCOc1nc2sc3c(c2c(=O)o1)CCCC3
